Most compounds without a hit are left out; they make up all but 2.3% or so of the library.
N-glyco inh: increase of ERlucT glycosylation luciferase signal, primary screen, N-linked glycosylation inhibitor project, D54 ERlucT cells, luminescence, set 2. 360,000 compounds, 0.23% hits. reporter increase, % at 12.5 µM. AID 588692, 2011. D54 ERlucT glycosylation luciferase reporter, 24 h; percent of 100 nM tunicamycin response;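 active = mean luciferase reporter signal, scaled so untreated is 0 and the glycosylation-blocking control 100, at or above a set limit in every replicate; inconclusive = mean reaches the limit but not every replicate does; inactive = mean below the limit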;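 note: luciferase carries N-glycosylation sites so blocking glycosylation raises the light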
Arrestin-AP2 inh: inhibitors of beta-arrestin/AP2 binding, primary screen, biochemical, GPCR trafficking, flow cytometry. 340,000 compounds, 0.31% hits. FITC-arrestin peptide / GST-AP2 beads; AP2 beta2 appendage carries R879A mutation. beta-arrestin 1 C-terminal peptide binding to AP2 beta2-adaptin appendage (human). inhibition, % at 10 µM. AID 504490, 2011;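 active = inhibition above a set limit, near 3 SD of compounds lacking own fluorescence, cut at about 54% in these data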
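System: GST-AP2 R879A bound to glutathione beads, E. coli-expressed. Also added: 50 nM FITC-arrestin peptide. Schedule: compound with beads 12 min RT, then probe 1 h RT. Signal: bead flow cytometry, FITC channel. Read-out basis: percent response.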
Env fusion inh: inhibitors of HIV-1 Env-driven cell-cell fusion, primary screen, HeLa-JRFL effector, CEM21 target cells, luciferase | inhibition, % at 12.3 µM | 360,000 compounds, 1.1% hits | AID 651610, 2012;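 active = mean replicate inhibition score of at least 50 and every replicate individually at or above 50; inconclusive = only one of the two criteria met; inactive = mean below 50 and not all replicates reaching 50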
PAX8 reporter: inhibitors of PAX8-driven TPO luciferase reporter, primary screen, RMG-I cells, single concentration; SteadyGlo, 24 h; inhibition, % at 12.6 µM; 360,000 compounds, 1.2% hits; AID 652154, 2013;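 active = mean replicate inhibition at least 60% with every replicate also reaching 60%; inconclusive = only one of the two criteria is met; inactive = mean below 60% and not all replicates reaching 60%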;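 note: luciferase light reporting Pax8 driven TPO promoter activity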
PfHsp90 set2: growth inhibition of PfHsp90-expressing yeast, primary screen, antimalarial PfHsp90 inhibitor project, S. cerevisiae, BacTiter-Glo luminescence, single point, set 2. BacTiter-Glo ATP, 48 h; yeast lacking PDR1 and PDR3 efflux regulators. 310,000 compounds, 0.32% hits. inhibition, % at 9.4 µM;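 active = every replicate shows inhibition above about 80%, whatever the replicate mean, limit read from the data; inconclusive = mean inhibition reaches the set limit but some replicate falls short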
Rtt109 Vps75: inhibitors of C. albicans Rtt109/Vps75 HAT, primary screen, biochemical, ThioGlo CoA-SH fluorescence, plate reader; purified Rtt109/Vps75, 4 h; inhibition, % at 34.9 µM; 330,000 compounds, 0.16% hits;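 active = inhibition of at least 50% in every replicate; inconclusive = best replicate reaches 50% inhibition but some replicates fall short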
Target sequence (Q5AAJ8 whole entry, looked up): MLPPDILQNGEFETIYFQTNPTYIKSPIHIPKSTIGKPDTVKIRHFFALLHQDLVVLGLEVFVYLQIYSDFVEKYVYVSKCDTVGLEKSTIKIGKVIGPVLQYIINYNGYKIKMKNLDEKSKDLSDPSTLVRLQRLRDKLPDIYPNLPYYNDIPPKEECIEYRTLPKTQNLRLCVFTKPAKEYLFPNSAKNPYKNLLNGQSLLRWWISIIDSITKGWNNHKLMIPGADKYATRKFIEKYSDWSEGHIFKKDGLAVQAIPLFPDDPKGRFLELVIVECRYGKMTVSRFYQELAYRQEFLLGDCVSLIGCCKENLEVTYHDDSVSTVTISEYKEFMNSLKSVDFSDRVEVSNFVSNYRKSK
Arr-AP2 CP1: inhibitors of arrestin peptide binding to AP2, confirmation, biochemical, cherry pick 1, flow cytometry beads; shares compounds with Arrestin-AP2 inh; GST-AP2 beads, FITC arrestin peptide binding; GST-fused beta2-adaptin appendage, R879A mutant; inhibition, % at 10 µM; 1,300 compounds, 2% hits; AID 504908, 2011;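 active = inhibition above a set limit, roughly 3 SD of non-fluorescent compound noise, cut at about 38% in these data; inactive = inhibition at or below that limit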;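 note: loss of bead fluorescence from 50 nM FITC arrestin peptide bound to appendage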
GST GSH counter: GST-fluorescein capture on glutathione beads, confirmation, artefact control for arrestin-AP2 inhibitor project, biochemical, cherry pick 1, flow cytometry; GST-fluorescein binding to GSH beads, fluorescence, counter-screen; inhibition, % at 10 µM; 1,300 compounds, 2% hits; shares compounds with Arrestin-AP2 inh;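 active = inhibition above 50%, about 3 SD of the inhibition seen with non-fluorescent compounds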;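 note: fluorescein maleimide labelled GST captured on 4 micron glutathione beads; higher means more loss of bead fluorescence from quenching or blocked binding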
A number is an active result; - = inactive; ? = inconclusive; . = no result shown; ! = a repeat was not active.

SMILES	N-glyco inh	Arrestin-AP2 inh	Env fusion inh	PAX8 reporter	PfHsp90 set2	Rtt109 Vps75	others
CN1C(=O)/C(=C/c2ccc(Cl)s2)C(=O)NC1=S	-	-	-	-	93.9	-
CCOC(=O)c1c(/N=C/c2c(O)n(-c3ccccc3F)c(=S)[nH]c2=O)sc2c1CCCC2	-	84.2	.	.	-	-	Arr-AP2 CP1=-;GST GSH counter=-
CC[N+]12CCC(CC1)C(=C(c1ccccc1)c1ccccc1)C2	-	-	.	-	-	-
O=C(NCCO)c1nsnc1NCCCl	-	57.7	-	-	-	-	Arr-AP2 CP1=-;GST GSH counter=-
CCOC(=O)c1c(/N=C/c2c(O)n(-c3ccc(F)cc3)c(=S)[nH]c2=O)sc2c1CCCC2	-	-	-	.	.	-
N#Cc1ccc2nc(-c3ccc(CN4CCC(n5c(=O)[nH]c6ccccc65)CC4)cc3)c(-c3ccccc3)nc2c1	.	.	-	90.8	.	.
COc1cccc(-c2ccc([C@H]3[C@H](CO)N4CCCCN(C(=O)Cc5ccncc5)C[C@@H]34)cc2)c1	.	.	.	-	.	.
COC(=O)[C@H]1[C@H](CO)[C@H]2Cn3c(cccc3=O)[C@@H]1N2CCc1ccccc1	.	.	-	.	.	.
Cc1cccc2nc(-c3ccccc3)c(-c3ccc(CN4CCC(n5c(=O)[nH]c6ccccc65)CC4)cc3)nc12	.	.	-	-	.	.
COC(=O)[C@@H]1[C@@H](CO)[C@@H]2Cn3c(ccc(-c4ccccc4F)c3=O)[C@H]1N2	.	.	-	-	.	.
O=C1NC(=O)C(Sc2ccccc2[N+](=O)[O-])C(=O)N1	-	-	-	-	-	86.1
Cc1ccccc1-c1ccc([C@H]2[C@H]3CN(C(=O)Cc4ccccn4)CCCCN3[C@H]2CO)cc1	.	.	.	-	.	.
O=c1c2ccccc2nc(-c2ccccc2)n1-c1ccccc1	-	-	-	-	-	-
CN1C(=O)N(C)C(=O)C2(Cc3cc(NC(=O)c4ccccc4Cl)ccc3N3CCCC32)C1=O (stereo not given)	-	56.2	-	-	-	-	Arr-AP2 CP1=-;GST GSH counter=-
O=c1c2ccccc2[se]n1-c1ccccc1	-	92.2	-	-	-	?	Arr-AP2 CP1=124.9!;GST GSH counter=-
COC1/C=C/C=C(\C)Cc2cc(O)c(Cl)c(c2)N(C)C(=O)CC(OC(=O)C(C)C)C2(C)OC2C(C)C2CC1(O)NC(=O)O2 (stereo not given)	-	-	56.3	75.5	-	-
C[C@@H]1CN([C@@H](C)CO)C(=O)c2c(c3ccccc3n2C)-c2ccccc2CO[C@H]1CN(C)C(=O)Oc1ccccc1	.	.	.	-	.	.
C[C@@H]1O[C@@H](O[C@H]2C[C@@H](O)[C@]3(CO)[C@@H]4C(CC[C@]3(O)C2)[C@@]2(O)CC[C@H](C3COC(=O)C3)[C@@]2(C)C[C@H]4O)[C@H](O)[C@H](O)[C@H]1O (stereo not given in full)	-	-	-	85.9	-	-
C[N+]12CCC(CC1)C(=C(c1ccccc1)c1ccccc1)C2	-	66.0	-	-	-	-	Arr-AP2 CP1=-;GST GSH counter=-
CN1CCN(c2ccc(N)cc2Cl)CC1	-	59.3	-	-	-	-	Arr-AP2 CP1=-;GST GSH counter=52.2
O=C(Cc1ccncc1)N1CCCCN2[C@H](CO)[C@H](c3ccc(C#Cc4ccccc4F)cc3)[C@H]2C1	.	.	.	-	.	.
COC1CC2C=C(C)C=CC=CC(=O)NC(c3ccccc3)CC=CCCC(O)CC(=O)C2=C1O (stereo not given)	-	.	91.8	116.2	.	.
O=C(Nc1cccnc1)c1c(O)c2c(n(Cc3ccccc3)c1=O)CCCC2	-	-	.	.	-	-
O=C(Cc1ccccn1)N1CCCCN2[C@H](C1)[C@H](c1ccc(-c3ccccc3)cc1)[C@@H]2CO	.	.	.	-	.	.
O=C(c1ccc(Cl)cc1)C12CN3CN(CN(C3)C1)C2	-	105.5	.	.	-	-	Arr-AP2 CP1=-;GST GSH counter=-
SMILES	N-glyco inh	Arrestin-AP2 inh	Env fusion inh	PAX8 reporter	PfHsp90 set2	Rtt109 Vps75	others
Cc1ccc(OC(=O)N(C)C[C@H]2OCc3ccccc3-c3c(n(C)c4ccccc34)C(=O)N([C@H](C)CO)C[C@H]2C)cc1	.	.	.	-	.	.
CC1=C2C[C@H]3[C@@H](CC=C4C[C@@H](O)CC[C@@]43C)[C@@H]2CC[C@]12O[C@@H]1C[C@H](C)CN[C@@H]1C2C (stereo not given in full)	.	.	-	-	.	.
O=C(Nc1ccc(F)cc1)c1c(O)c2c(n(Cc3ccccc3)c1=O)CCCC2	-	-	-	-	-	50.2
COc1ccc(-c2ccc([C@@H]3[C@H](CO)N4CCCCN(C(=O)Cc5ccccc5)C[C@@H]34)cc2)cc1	.	.	.	-	.	.
C[C@H]1CC[C@@H]2[C@@H](C)[C@H]3[C@H](C[C@H]4[C@@H]5CC=C6C[C@@H](O[C@@H]7O[C@H](CO)[C@H](O)[C@H](O[C@@H]8O[C@H](CO)[C@@H](O)[C@H](O)[C@H]8O)[C@H]7O[C@@H]7O[C@@H](C)[C@H](O)[C@@H](O)[C@H]7O)CC[C@]6(C)[C@H]5CC[C@]34C)N2C1	-	-	.	.	-	-
NC(N)=N/N=C/c1ccc(N(c2ccccc2)c2ccccc2)cc1	-	-	-	81.3	-	-

High-throughput results: PubChem, several laboratories
